One assay relates to NCI-H460. The assay is described as follows: Cytotoxicity against human NCI-H460 cells after 48 hrs by MTT assay. Particulars: NCI-H460, 48 h. The class given is functional, cell-based. The procedure, abridged:
(§1)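 Log-phase cells were seeded at about 1 × 10⁵ cells/mL in 96-well plates and allowed to settle 12 h at 37 °C in 5% CO₂. Compounds were added at five concentrations for 48 h. Absorbance was read at dual wavelength 570/630 nm. Survival was expressed as a percentage of control, and IC50 was calculated by the Bliss method (n = 5). Each test was run in triplicate.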
In general terms: Formazan colour is commonly taken as a measure of viable cells.

For the next assay, the system named is HepG2. The assay is described as follows: Cytotoxicity against human HepG2 cells after 48 hrs by MTT assay. The class given is functional, cell-based. Particulars: HepG2, 48 h. A digest of the protocol: as §1
The subject of another assay is MGC-803. Put plainly: Cytotoxicity against human MGC803 cells after 48 hrs by MTT assay. The class given is functional, cell-based. Particulars: MGC-803, 48 h. The procedure, abridged: as §1
The subject of another assay is SK-OV-3. The assay is described as follows: Cytotoxicity against human SKOV3 cells after 48 hrs by MTT assay. The format is functional, cell-based. Particulars: SK-OV-3, 48 h. A digest of the protocol: as §1
In a further assay the test system is T-24. The assay is described as follows: Cytotoxicity against human T24 cells after 48 hrs by MTT assay. The format is functional, cell-based. Particulars: T-24, 48 h. The procedure, abridged:
as §1

Another assay relates to L02. Put plainly: Cytotoxicity against human HL7702 cells after 48 hrs by MTT assay. The format is cell-based. Particulars: L02, 48 h. A digest of the protocol: as §1
The species entered for assay [1] is Sus scrofa. Put plainly: Inhibition of porcine brain tubulin polymerization at 15 uM measured at 1 min interval for 40 mins by spectrophotometric method. The procedure, abridged: (§2)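 Purified brain tubulin, final 3.0 mg/mL, was added to start the reaction in 80 mM PIPES pH 6.9, 2.0 mM MgCl₂, 0.5 mM EGTA, 1 mM GTP and 10.2% glycerol, with the other components prewarmed to 37 °C. Compounds were tested at 10 or 15 µM. Polymerization at 37 °C was followed as absorbance at 340 nm over 40 min.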

Assay [2] is filed under the species Sus scrofa. Put plainly: Inhibition of porcine brain tubulin polymerization at 10 uM measured at 1 min interval for 40 mins by spectrophotometric method. The procedure, abridged: as §2
In the next assay the test system is A549/TR. Put plainly: Cytotoxicity against human A549/TR cells after 48 hrs by MTT assay. The class given is functional, cell-based. The procedure, abridged: as §1
For a further assay, the system named is HeLa. The assay is described as follows: Cytotoxicity against human HeLa cells after 48 hrs by MTT assay. The class given is functional, cell-based. A digest of the protocol:
as §1

Assay [3] in a line: Cytotoxicity against human HeLa/TR cells after 48 hrs by MTT assay. The format is functional, cell-based. The procedure, abridged:
as §1

Activity calls are given as the source filed them. No cut-off for these calls is given here. Where only a bound is given, the exact number is not on record here.

Take `COc1ccc(/C=C/C(=O)c2cc(OC)c(OC)c(OC)c2)cc1OCC(=O)Nc1ccc(O)cc1`: the IC50 (commonly the point on the concentration scale where inhibition reaches its midpoint) is more than 50 µM with NCI-H460; more than 50 µM in the assay with HepG2; 36.6 µM with MGC-803; more than 50 µM in the assay with SK-OV-3; more than 50 µM in the assay on T-24; more than 50 µM in the assay on L02.
In the case of `COc1ccc(/C=C/C(=O)c2cc(OC)c(OC)c(OC)c2)cc1OCC(=O)Nc1ccc(Br)cc1`, the IC50 in the assay on NCI-H460 is 10.3 µM; in the assay on HepG2 it was 10.5 µM; in the assay on MGC-803 it was 12.9 µM; with SK-OV-3, 13.1 µM; in the assay with T-24, 11.6 µM; in the assay with L02 it was more than 50 µM.
For `COc1ccc(/C=C/C(=O)c2ccc(OC)c3c2OC(C)(C)C=C3)cc1OCC(=O)Nc1ccc(Br)cc1`, the IC50 in the assay on NCI-H460 is 20.5 µM; in the assay on HepG2, 22.7 µM; in the assay with MGC-803 it was 17.2 µM; in the assay with SK-OV-3, 19 µM; in the assay with T-24 it was 19.9 µM; in the assay with L02, more than 50 µM.
Take `COc1ccc(/C=C/C(=O)c2ccc(OC)c3c2OC(C)(C)C=C3)cc1OCC(=O)Nc1ccccc1F`: the IC50 with NCI-H460 was 17 µM; in the assay on HepG2 it was 19.1 µM; in the assay with MGC-803, 20.6 µM; in the assay on SK-OV-3, 18.7 µM; in the assay on T-24 it was 17.5 µM; with L02 it was more than 50 µM.
Consider `COc1ccccc1NC(=O)COc1cc(/C=C/C(=O)c2cc(OC)c(OC)c(OC)c2)ccc1OC`, for which the IC50 was 12.1 µM with NCI-H460; 13.6 µM in the assay on HepG2; 14.9 µM in the assay on MGC-803; 16.2 µM in the assay with SK-OV-3; 17.4 µM in the assay with T-24; more than 50 µM in the assay on L02.
`COc1ccc(/C=C/C(=O)c2ccc(OC)c3c2OC(C)(C)C=C3)cc1OCC(=O)Nc1ccccc1C`: the concentration for half-maximal inhibition (IC50) is 7.96 µM in the assay with NCI-H460; 9.44 µM with HepG2; 10.3 µM with MGC-803; 10 µM in the assay on SK-OV-3; 9.86 µM in the assay with T-24; more than 50 µM in the assay with L02.
Turning to `COc1ccc(/C=C/C(=O)c2ccc(OC)c3c2OC(C)(C)C=C3)cc1OCC(=O)Nc1ccccc1`, the 50% inhibitory concentration (IC50) in the assay on NCI-H460 was 17.6 µM; in the assay on HepG2, 20.6 µM; with MGC-803 it was 18.4 µM; in the assay on SK-OV-3 it was 20.8 µM; in the assay on T-24 it was 21.1 µM; with L02, more than 50 µM.
In the case of `COc1ccc(/C=C/C(=O)c2cc(OC)c(OC)c(OC)c2)cc1OCC(=O)Nc1ccccc1Br`, the IC50 in the assay on NCI-H460 was 10.3 µM; in the assay on HepG2, 15.2 µM; in the assay with MGC-803, 14.6 µM; in the assay with SK-OV-3, 16.8 µM; with T-24 it was 19.1 µM; in the assay on L02 it was more than 50 µM.
Regarding `COc1ccc(/C=C/C(=O)c2ccc(OC)c3c2OC(C)(C)C=C3)cc1` [MILLEPACHINE], the half-inhibitory concentration (IC50) in the assay on NCI-H460 worked out at 7.65 µM; with HepG2 it was 4.54 µM; in the assay with MGC-803, 11 µM; with SK-OV-3, 9.85 µM; with T-24 it was 11.1 µM; in the assay with L02, 25.1 µM.
`COc1ccccc1NC(=O)COc1cc(/C=C/C(=O)c2ccc(OC)c3c2OC(C)(C)C=C3)ccc1OC`: the half-inhibitory concentration (IC50) with NCI-H460 is 5.48 µM; in the assay on HepG2, 7.35 µM; in the assay with MGC-803, 6.72 µM; with SK-OV-3, 8.24 µM; in the assay with T-24, 7.84 µM; with L02 it was more than 50 µM. For the same molecule, the inhibition result in the assay listed under Sus scrofa [1] was “Active”.
Regarding `COc1ccc(/C=C/C(=O)c2ccc(OC)c3c2OC(C)(C)C=C3)cc1OCC(=O)Nc1ccc(F)cc1`, the 50% inhibitory concentration (IC50) in the assay on NCI-H460 was 14.2 µM; in the assay on HepG2, 14.1 µM; in the assay on MGC-803, 13.5 µM; with SK-OV-3, 13.9 µM; in the assay with T-24, 17.6 µM; in the assay with L02 it was more than 50 µM.
As for `COc1ccc(/C=C\c2cc(OC)c(OC)c(OC)c2)cc1O`, the inhibition result in the assay listed under Sus scrofa [2] is “Active”.
Regarding `COc1ccc(/C=C/C(=O)c2cc(OC)c(OC)c(OC)c2)cc1OCC(=O)Nc1ccccc1F`, the 50% inhibitory concentration (IC50) in the assay with NCI-H460 is 6.71 µM; in the assay with HepG2, 7.58 µM; with MGC-803 it was 8.09 µM; with SK-OV-3, 9.51 µM; in the assay with T-24, 10.7 µM; with L02, more than 50 µM.
For `COc1ccc(NC(=O)COc2cc(/C=C/C(=O)c3ccc(OC)c4c3OC(C)(C)C=C4)ccc2OC)cc1`, the IC50 in the assay with NCI-H460 is 8.56 µM; in the assay with HepG2 it was 8.99 µM; in the assay with MGC-803 it was 6.73 µM; with SK-OV-3, 9.02 µM; in the assay with T-24 it was 9.51 µM; with L02 it was more than 50 µM.
Turning to `COc1ccc(/C=C/C(=O)c2cc(OC)c(OC)c(OC)c2)cc1OCC(=O)Nc1ccccc1`, the IC50 is 11.3 µM in the assay on NCI-H460; 10.1 µM in the assay on HepG2; 14.6 µM in the assay on MGC-803; 10.7 µM in the assay on SK-OV-3; 12.6 µM with T-24; more than 50 µM with L02.
Regarding `COc1ccc(/C=C/C(=O)c2ccc(OC)c3c2OC(C)(C)C=C3)cc1OCC(=O)Nc1ccc(Cl)cc1`, the IC50 in the assay on NCI-H460 was 12.9 µM; in the assay with HepG2 it was 15.4 µM; with MGC-803, 19.4 µM; in the assay with SK-OV-3, 20 µM; in the assay with T-24 it was 17.1 µM; in the assay with L02, more than 50 µM.
With `COc1ccc(NC(=O)COc2cc(/C=C/C(=O)c3cc(OC)c(OC)c(OC)c3)ccc2OC)cc1`, the IC50 with NCI-H460 is 7.07 µM; with HepG2, 7.66 µM; in the assay with MGC-803, 8.52 µM; in the assay on SK-OV-3, 9.82 µM; with T-24, 9.36 µM; in the assay on L02, more than 50 µM.
On to `COc1ccc(/C=C/C(=O)c2ccc(OC)c3c2OC(C)(C)C=C3)cc1OCC(=O)Nc1ccc(C)cc1`, for which the IC50 in the assay on NCI-H460 is 8.77 µM; with HepG2 it was 9.32 µM; in the assay with MGC-803 it was 8.23 µM; in the assay with SK-OV-3, 9.58 µM; in the assay with T-24, 10.1 µM; in the assay with L02, more than 50 µM.
`COc1ccc(/C=C/C(=O)c2ccc(OC)c3c2OC(C)(C)C=C3)cc1OCC(=O)Nc1ccc(O)cc1`: the half-inhibitory concentration (IC50) is 18 µM in the assay on NCI-H460; 15.6 µM in the assay on HepG2; 20.9 µM with MGC-803; 14.5 µM with SK-OV-3; 18.3 µM in the assay with T-24; more than 50 µM in the assay with L02.
On to `COc1ccc(/C=C/C(=O)c2ccc(OC)c3c2OC(C)(C)C=C3)cc1OCC(=O)Nc1ccccc1Br`, for which the half-inhibitory concentration (IC50) in the assay on NCI-H460 is 20 µM; in the assay on HepG2, 27.8 µM; in the assay with MGC-803, 32.7 µM; in the assay on SK-OV-3, 30.3 µM; in the assay with T-24, 23.2 µM; in the assay on L02, more than 50 µM.
With `CC(=O)O[C@H]1C(=O)[C@@]2(C)[C@H]([C@H](OC(=O)c3ccccc3)[C@]3(O)C[C@H](OC(=O)[C@H](O)[C@@H](NC(=O)c4ccccc4)c4ccccc4)C(C)=C1C3(C)C)[C@]1(OC(C)=O)CO[C@@H]1C[C@@H]2O` [PACLITAXEL], the IC50 is 1510 nM in the assay with A549/TR, 8.21 nM with HeLa and 1530 nM in assay [3]. Also, the inhibition result in the assay listed under Sus scrofa [2] was “Active”.
On to `COc1ccc(/C=C/C(=O)c2cc(OC)c(OC)c(OC)c2)cc1OCC(=O)Nc1ccc(C)cc1`, for which the concentration for half-maximal inhibition (IC50) with NCI-H460 was 7.69 µM; in the assay on HepG2, 8.97 µM; with MGC-803 it was 10.3 µM; in the assay with SK-OV-3, 10.3 µM; in the assay on T-24 it was 11.6 µM; in the assay with L02 it was more than 50 µM.
With `COc1ccc(/C=C/C(=O)c2cc(OC)c(OC)c(OC)c2)cc1OCC(=O)Nc1ccc(Cl)cc1`, the IC50 in the assay on NCI-H460 was 20.1 µM; with HepG2, 20.5 µM; with MGC-803 it was 26.3 µM; with SK-OV-3 it was 27.2 µM; in the assay with T-24 it was 21.7 µM; with L02, more than 50 µM.
As for `COc1ccc(/C=C/C(=O)c2cc(OC)c(OC)c(OC)c2)cc1OCC(=O)Nc1ccccc1C`, the half-inhibitory concentration (IC50) in the assay with NCI-H460 is 22.9 µM; in the assay on HepG2, 26.3 µM; in the assay on MGC-803 it was 28.4 µM; in the assay on SK-OV-3, 28.4 µM; with T-24, 27.1 µM; with L02 it was more than 50 µM.
For `COc1ccc(/C=C/C(=O)c2cc(OC)c(OC)c(OC)c2)cc1OCC(=O)Nc1ccc(F)cc1`, the concentration for half-maximal inhibition (IC50) with NCI-H460 is 19.2 µM; in the assay on HepG2, 21.2 µM; in the assay with MGC-803 it was 20.9 µM; in the assay with SK-OV-3 it was 22.5 µM; with T-24, 24.7 µM; in the assay with L02, more than 50 µM.
For the molecule `COc1ccc(/C=C/C(=O)c2ccc(OC)c3c2OC(C)(C)C=C3)cc1OCC(=O)Nc1ccccc1Cl`, the IC50 is 13 µM in the assay with NCI-H460; 11.8 µM with HepG2; 14.2 µM with MGC-803; 14.6 µM with SK-OV-3; 15.4 µM with T-24; more than 50 µM in the assay with L02.

These data come from ChEMBL document CHEMBL4028810, “Synthesis and biological evaluation of novel chalcone derivatives as a new class of microtubule destabilizing agents” (Eur J Med Chem, 2017).
